Reference: ChEMBL document CHEMBL1828597, “Tyrosyl-tRNA synthetase inhibitors as antibacterial agents: synthesis, molecular docking and structure-activity relationship analysis of 3-aryl-4-arylaminofuran-2(5H)-ones” (Eur J Med Chem, 2011)
≈ marks a conversion by molar mass, not a printed value.

Columns and labels:
Escherichia coli = experiment: Antibacterial activity against Escherichia coli ATCC 35218 after 24 hrs by MTT assay; format: functional; details: ATCC 35218, 24 h
How it was run: (§1)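 LB medium, inocula of about 10⁵ cfu/mL in 96-well plates against serially diluted compounds (DMSO stock diluted in 50% v/v DMSO/PBS), 37 °C for 24 h. Read-out: PBS containing 2 mg/mL MTT added for 4–5 h at room temperature, wells emptied, solubilizer added for 12 h at room temperature, then OD at 550 nm. MIC₅₀ from this colorimetric read.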

Staphylococcus aureus = experiment: Antibacterial activity against Staphylococcus aureus ATCC 25923 after 24 hrs by MTT assay; format: functional; details: ATCC 25923, 24 h; how it was run: as §1
Candida albicans = experiment: Antifungal activity against Candida albicans ATCC 10231 after 48 hrs by MTT assay; details: ATCC 10231, 48 h
Bacillus subtilis = experiment: Antibacterial activity against Bacillus subtilis ATCC 6633 after 24 hrs by MTT assay; format: functional; details: ATCC 6633, 24 h; how it was run: as §1
[1] = Inhibition of Staphylococcus aureus TyrRS assessed as inhibition of [3H]tyrosine incorporation after 10 mins by liquid scintillation counting

Row | SMILES | MIC50 (Escherichia coli) | MIC50 (Staphylococcus aureus) | MIC50 (Candida albicans) | MIC50 (Bacillus subtilis) | IC50 [1]
1 | O=C1OCC(Nc2cccc(Cl)c2)=C1c1ccccc1 | > 50 µg/mL | 32.1 µg/mL (≈ 112 µM) | 41.8 µg/mL (≈ 146 µM) | > 50 µg/mL | 20.8 µM
2 | COc1ccccc1NC1=C(c2cccc(Cl)c2)C(=O)OC1 | > 50 µg/mL | 49.4 µg/mL (≈ 156 µM) | > 50 µg/mL | > 50 µg/mL | 32.5 µM
3 | O=C1OCC(Nc2ccc(Br)cc2)=C1c1ccc(Br)cc1 | > 50 µg/mL | 23.1 µg/mL (≈ 56.5 µM) | 41.8 µg/mL (≈ 102 µM) | > 50 µg/mL | 11.4 µM
4 | Cc1ccc(NC2=C(c3ccc(Br)cc3)C(=O)OC2)cc1 | > 50 µg/mL | > 50 µg/mL | > 50 µg/mL | > 50 µg/mL | > 100 µM
5 | O=C1OCC(Nc2cccc(Cl)c2)=C1c1cccc(Cl)c1 | > 50 µg/mL | 4.6 µg/mL (≈ 14.4 µM) | 12.2 µg/mL (≈ 38.1 µM) | 11.7 µg/mL (≈ 36.5 µM) | 4.3 µM
6 | O=C1OCC(Nc2cc(Cl)cc(Cl)c2)=C1c1cccc(Br)c1 | > 50 µg/mL | 0.06 µg/mL (≈ 0.15 µM) | 5.4 µg/mL (≈ 13.5 µM) | 1.2 µg/mL (≈ 3.01 µM) | 0.09 µM
7 | O=C1OCC(Nc2cc(Br)cc(Br)c2)=C1c1ccc(F)cc1 | > 50 µg/mL | 10.2 µg/mL (≈ 23.9 µM) | 28.6 µg/mL (≈ 67 µM) | 38.6 µg/mL (≈ 90.4 µM) | 9.2 µM
8 | O=C1OCC(Nc2ccccc2Cl)=C1c1ccc(Br)cc1 | > 50 µg/mL | 34.6 µg/mL (≈ 94.9 µM) | 49.3 µg/mL (≈ 135 µM) | > 50 µg/mL | 21 µM
9 | O=C1OCC(Nc2cc(Cl)cc(Cl)c2)=C1c1cccc(Cl)c1 | > 50 µg/mL | 2.9 µg/mL (≈ 8.18 µM) | 10.1 µg/mL (≈ 28.5 µM) | 13.4 µg/mL (≈ 37.8 µM) | 2.9 µM
10 | O=C1OCC(Nc2ccccc2Cl)=C1c1ccccc1 | > 50 µg/mL | > 50 µg/mL | > 50 µg/mL | > 50 µg/mL | 89.9 µM
11 | O=C1OCC(Nc2ccccc2[N+](=O)[O-])=C1c1cccc(Cl)c1 | > 50 µg/mL | > 50 µg/mL | > 50 µg/mL | > 50 µg/mL | 49.7 µM
12 | O=C1OCC(Nc2ccccc2[N+](=O)[O-])=C1c1ccccc1 | > 50 µg/mL | > 50 µg/mL | > 50 µg/mL | > 50 µg/mL | > 100 µM
13 | O=C1OCC(Nc2cc(Br)cc(Br)c2)=C1c1ccc(Br)cc1 | > 50 µg/mL | 23.5 µg/mL (≈ 48.2 µM) | 49.2 µg/mL (≈ 101 µM) | > 50 µg/mL | 13.6 µM
14 | COc1ccc(NC2=C(c3ccc(Br)cc3)C(=O)OC2)cc1 | > 50 µg/mL | > 50 µg/mL | > 50 µg/mL | > 50 µg/mL | 97.6 µM
15 | CC1(C)S[C@@H]2[C@H](NC(=O)Cc3ccccc3)C(=O)N2[C@H]1C(=O)O [PENICILLIN G] | 2 µg/mL (≈ 5.98 µM) | – | – | – | –
16 | O=C1OCC(Nc2ccc(Cl)cc2)=C1c1ccc(Br)cc1 | > 50 µg/mL | 12.6 µg/mL (≈ 34.6 µM) | 25.7 µg/mL (≈ 70.5 µM) | > 50 µg/mL | 15.2 µM
17 | O=C1OCC(Nc2ccccc2[N+](=O)[O-])=C1c1ccc(Br)cc1 | > 50 µg/mL | > 50 µg/mL | > 50 µg/mL | > 50 µg/mL | 67.3 µM
18 | O=C1OCC(Nc2ccc([N+](=O)[O-])cc2)=C1c1ccc(Br)cc1 | > 50 µg/mL | > 50 µg/mL | > 50 µg/mL | > 50 µg/mL | 63.3 µM
19 | O=C1OCC(Nc2ccc(Br)cc2)=C1c1cccc(Br)c1 | > 50 µg/mL | 6.5 µg/mL (≈ 15.9 µM) | 18.7 µg/mL (≈ 45.7 µM) | 31.6 µg/mL (≈ 77.2 µM) | 5.4 µM

Row | SMILES | MIC50 (Escherichia coli) | MIC50 (Staphylococcus aureus) | MIC50 (Candida albicans) | MIC50 (Bacillus subtilis) | IC50 [1]
20 | O=C1OCC(Nc2cc(F)cc(F)c2)=C1c1ccc(Br)cc1 | > 50 µg/mL | 7.1 µg/mL (≈ 19.4 µM) | 21.7 µg/mL (≈ 59.3 µM) | 19.4 µg/mL (≈ 53 µM) | 6.3 µM
21 | O=C1OCC(Nc2ccccn2)=C1c1ccc(Br)cc1 | > 50 µg/mL | 39 µg/mL (≈ 118 µM) | > 50 µg/mL | > 50 µg/mL | 25.6 µM
22 | O=C1OCC(Nc2cccc([N+](=O)[O-])c2)=C1c1ccc(Br)cc1 | > 50 µg/mL | 10.8 µg/mL (≈ 28.8 µM) | 26.3 µg/mL (≈ 70.1 µM) | 28.6 µg/mL (≈ 76.2 µM) | 10.3 µM
23 | CC(=O)N1CCN(c2ccc(OCC3COC(Cn4ccnc4)(c4ccc(Cl)cc4Cl)O3)cc2)CC1 (centres undefined) [KETOCONAZOLE] | – | – | 4.1 µg/mL (≈ 7.71 µM) | – | –
24 | O=C1OCC(Nc2cccc(Cl)c2)=C1c1ccc(Br)cc1 | > 50 µg/mL | 2.5 µg/mL (≈ 6.86 µM) | 9 µg/mL (≈ 24.7 µM) | 11.3 µg/mL (≈ 31 µM) | 1.7 µM
25 | COc1ccc(C2=C(Nc3cc(Cl)cc(Cl)c3)COC2=O)cc1 | > 50 µg/mL | 1.8 µg/mL (≈ 5.14 µM) | 7.2 µg/mL (≈ 20.6 µM) | 9.6 µg/mL (≈ 27.4 µM) | 1.6 µM
26 | O=C1OCC(Nc2cc(Cl)cc(Cl)c2)=C1c1ccc(Br)cc1 | > 50 µg/mL | 0.42 µg/mL (≈ 1.05 µM) | 5.8 µg/mL (≈ 14.5 µM) | 2.2 µg/mL (≈ 5.51 µM) | 0.39 µM
27 | O=C1OCC(Nc2cccc(O)c2)=C1c1ccc(Br)cc1 | > 50 µg/mL | 25.2 µg/mL (≈ 72.8 µM) | > 50 µg/mL | > 50 µg/mL | 15.4 µM
28 | O=C1OCC(Nc2ccc(O)cc2)=C1c1ccc(Br)cc1 | > 50 µg/mL | > 50 µg/mL | > 50 µg/mL | > 50 µg/mL | 85.2 µM
29 | NC[C@H]1O[C@H](O[C@H]2[C@H](O)[C@@H](O[C@H]3O[C@H](CO)[C@@H](O)[C@H](N)[C@H]3O)[C@H](N)C[C@@H]2N)[C@H](O)[C@@H](O)[C@@H]1O [KANAMYCIN] | – | 1.1 µg/mL (≈ 2.27 µM) | – | 0.42 µg/mL (≈ 0.867 µM) | –
30 | CN(C1=C(c2ccc(Br)cc2)C(=O)OC1)c1ccccc1 | > 50 µg/mL | 45.8 µg/mL (≈ 133 µM) | > 50 µg/mL | > 50 µg/mL | 29.4 µM
31 | O=C1OCC(Nc2cc(Cl)cc(Cl)c2)=C1c1ccc(O)cc1 | > 50 µg/mL | 2.9 µg/mL (≈ 8.63 µM) | 10.2 µg/mL (≈ 30.3 µM) | 9.8 µg/mL (≈ 29.2 µM) | 3.5 µM
32 | O=C1OCC(Nc2cccc(Cl)c2)=C1c1ccc(Cl)cc1 | > 50 µg/mL | 3.3 µg/mL (≈ 10.3 µM) | 9.7 µg/mL (≈ 30.3 µM) | 10.9 µg/mL (≈ 34 µM) | 2.4 µM
33 | O=C1OCC(Nc2cccc([N+](=O)[O-])c2)=C1c1ccccc1 | > 50 µg/mL | > 50 µg/mL | > 50 µg/mL | > 50 µg/mL | 44.6 µM
34 | COc1ccccc1NC1=C(c2ccc(Br)cc2)C(=O)OC1 | > 50 µg/mL | > 50 µg/mL | > 50 µg/mL | > 50 µg/mL | 36.8 µM
35 | O=C1OCC(Nc2ccccc2)=C1c1ccc(Br)cc1 | > 50 µg/mL | 27.8 µg/mL (≈ 84.2 µM) | 37.5 µg/mL (≈ 114 µM) | 41.7 µg/mL (≈ 126 µM) | 16.6 µM
36 | O=C1OCC(Nc2ccccc2Cl)=C1c1cccc(Cl)c1 | > 50 µg/mL | 21.5 µg/mL (≈ 67.2 µM) | 46.8 µg/mL (≈ 146 µM) | 47.5 µg/mL (≈ 148 µM) | 15.7 µM
37 | COc1cc(NC2=C(c3ccc(Br)cc3)C(=O)OC2)cc(OC)c1 | > 50 µg/mL | > 50 µg/mL | > 50 µg/mL | > 50 µg/mL | 17.5 µM
38 | O=C1OCC(Nc2cc(Br)cc(Br)c2)=C1c1cccc(Br)c1 | > 50 µg/mL | 2.3 µg/mL (≈ 4.71 µM) | 8.5 µg/mL (≈ 17.4 µM) | 8.8 µg/mL (≈ 18 µM) | 1.9 µM
